Laboratory results as given in ChEMBL document CHEMBL1221407, “Anthraquinone, cyclopentanone, and naphthoquinone derivatives from the sea fan-derived fungi Fusarium spp. PSU-F14 and PSU-F135” (J Nat Prod, 2010).
pIC50: −log10 of the molar value. ≈ marks a conversion by molar mass, not a printed value. Calls of active or inactive are those of the source. The calls are words filed in the database; no cut-off is given here.

Legend:
Plasmodium falciparum = experiment: Antimalarial activity against multidrug-resistant Plasmodium falciparum K1 by microculture radioisotope technique; type: functional, organism-based; conditions: for pIC50: Plasmodium falciparum, K1, read-out: IC50
[1] = system: Mycobacterium tuberculosis; experiment: Antimycobacterial activity against Mycobacterium tuberculosis H37Ra by green fluorescent protein-based fluorescent assay; type: functional
KB = experiment: Cytotoxicity against human KB cells; type: functional, cell-based; conditions: for pIC50: Homo sapiens, KB, read-out: IC50
Method in brief: (§1)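 KB (oral human carcinoma) and MCF-7 (human breast cancer) cells; resazurin microplate assay.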

MCF7 = experiment: Cytotoxicity against human MCF7 cells; type: functional, cell-based; method in brief: as §1
Vero = experiment: Cytotoxicity against african green monkey Vero cells; type: cell-based, Chlorocebus sabaeus; conditions: for pIC50: Chlorocebus sabaeus, Vero, read-out: IC50; for IC50: vero
Method in brief: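 Vero cells (African green monkey kidney fibroblasts), noncancerous; run in triplicate by the method of Hunt and co-workers.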

Cryptococcus neoformans = experiment: Antimicrobial activity against Cryptococcus neoformans by colorimetric broth microdilution test; type: functional
Method in brief: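 Colorimetric broth microdilution run to CLSI M27-A2 (reference broth dilution method for yeasts) and Drummond and Waigh.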

Nannizzia gypsea = experiment: Antimicrobial activity against Microsporum gypseum by colorimetric broth microdilution test; type: functional
Method in brief: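 Colorimetric broth microdilution run to CLSI M38-A (broth dilution method for filamentous fungi) and Drummond and Waigh.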

SMILES	pIC50 (Plasmodium falciparum)	MIC [1]	pIC50 (KB)	pIC50 (MCF7)	pIC50 (Vero)	MIC (Cryptococcus neoformans) [µM]	MIC (Nannizzia gypsea) [µM]	IC50 (Plasmodium falciparum)	IC50 (Vero)	IC50 (KB; kb)
COC1=CC(=O)c2c(cc3c(c2O)C[C@@H](O)[C@@](C)(O)C3)C1=O [NIGROSPORIN B]	4.89	41 µM (≈ 12.5 µg/mL)	4.06	5.27	4.54	–	–	–	–	–
NNC(=O)c1ccncc1 [ISONIAZID]	–	0.17 µM (≈ 0.0233 µg/mL)	–	–	–	–	–	–	–	–
COC1=CC(=O)c2c(O)c3c(c(O)c2C1=O)CC(C)(O)OC3 (stereo not given) [FUSARUBIN]	–	inactive	4.85	5.01	4.10	> 200	> 200	Not Active	–	–
Cc1c2ccncc2c(C)c2c1[nH]c1ccccc12 [ELLIPTECINE]	–	–	5.96	–	5.35	–	–	–	–	–
C[C@H]1[C@@H](O)O[C@@H]2O[C@@]3(C)CC[C@H]4[C@H](C)CC[C@@H]1[C@@]24OO3 [ARTENIMOL]	8.40	–	–	–	–	–	–	–	–	–
COC1=CC(=O)c2c(O)c(C)c(CC(C)=O)c(O)c2C1=O [JAVANICIN]	4.92	inactive	5.24	4.89	3.77	–	–	–	–	–
COc1cc(O)c2c(c1O)[C@H](O)[C@H]1C[C@](C)(O)[C@H](O)[C@@H](O)[C@@H]1C2=O [9ALPHA-HYDROXYHALOROSELLINIA A]	4.60	39 µM (≈ 13.3 µg/mL)	4.31	5.21	4.27	–	–	–	–	–
COc1cc(O)c2c(c1O)[C@@H](O)[C@@H](CC(C)=O)[C@@H](CO)C2=O [FUSARNAPHTHOQUINONE A]	–	inactive	3.89	4.66	–	–	–	Not Active	Not Active	–
COc1cccc2c1C(=O)c1c(O)c3c(c(O)c1C2=O)C[C@@](O)(C(=O)CO)C[C@@H]3O[C@H]1C[C@H](N)[C@H](O)[C@H](C)O1 [DOXORUBICIN]	–	–	6.48	5.66	–	–	–	–	–	–
COC1=CC(=O)c2c(O)c3c(c(O)c2C1=O)C=C(C)OC3 [ANHYDROFUSARUBIN]	4.85	87 µM (≈ 25.1 µg/mL)	5.70	6.05	4.24	–	–	–	–	–
COc1cc(O)c2c(c1O)C(=O)c1cc(C)ccc1C2=O [AUSTROCORTIRUBIN]	–	inactive	–	5.20	–	–	–	Not Active	Not Active	Not Active
COC1=CC(=O)c2c(O)c3c(c(O)c2C1=O)C[C@](C)(O)[C@H](O)[C@H]3O [BOSTRYCIN]	5.01	inactive	6.05	5.57	5.38	–	–	–	–	–
CO[C@@H]1CC(=O)c2c(O)c(C)c3cc(C)oc3c2[C@@H]1O [FUSARNAPHTHOQUINONE B]	–	–	–	–	–	> 200	> 200	–	–	–
COc1cc(O)c2c(c1O)[C@H](O)[C@H]1C[C@](C)(O)[C@H](O)C[C@@H]1C2=O	–	inactive	4.72	4.82	4.24	–	–	Not Active	–	–
